Entries after “also recorded” stand apart in the source; their conditions may differ.
Key:
[1] = system: 7 dpf zebrafish larvae; experiment: zebrafish strobe light response; assay type: in vivo, Danio rerio; settings: for switch of strobe light response from freezing to escape behavior (in words): dose curves, freezing index, 7 dpf larvae, 1 hr incubation
Method in brief: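 7 dpf larvae (EkkWill; TuAB sigmar1 frameshift mutants vs WT siblings) raised in 10 mM HEPES-E3 at 28 °C, 10 per well. Compound added at 1:100 from stock, 1 hr at 28 °C in ambient light; genetic tests included 10 μM scopolamine. Infrared video across alternating 1-min dark/strobe periods. Freezing index = third-quartile motion, strobe minus dark. 12 wells/dose; switching concentration taken from the dose-curve zero intercept.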

[2] = molecular target: sigma-1 receptor (Cavia porcellus, UniProt Q60492); experiment: sigma-1 radioligand competition binding assay; set-up: species or system rodent
sigma-1 receptor, sequence (Q60492 whole entry): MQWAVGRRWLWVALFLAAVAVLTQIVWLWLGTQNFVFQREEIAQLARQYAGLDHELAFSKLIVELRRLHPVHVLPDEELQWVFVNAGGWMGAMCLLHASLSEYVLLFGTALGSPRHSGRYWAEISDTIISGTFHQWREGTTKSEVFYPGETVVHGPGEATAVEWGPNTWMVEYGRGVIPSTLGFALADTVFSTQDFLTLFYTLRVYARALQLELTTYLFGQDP

SMILES | switch of strobe light response from freezing to escape behavior (in words) [1] | other results
CN1CCC[C@H]1c1cccnc1 [nicotine] | did not cause strobe-induced | 
COc1ccccc1N1CCN(CC(O)COc2cccc3ccccc23)CC1 (centres unmarked) [naftopidil] |  | switch from freezing to escape at 5 μM ([1]; 5 μM): just barely switched the zebrafish response from freezing to escape; immobilization of larvae at 10 μM ([1]; 10 μM, presumably due to toxicity): completely immobilized the larvae
COC(=O)C(c1ccccc1)C1CCCCN1 (centres unmarked) [methylphenidate] | did not cause strobe-induced | 
Cc1cccc(NC(=O)CCN2CCNCC2)c1 [Compound 27, 3-(piperazin-1-yl)-N-(m-tolyl)propanamide] | no effect; also recorded: ineffective at modulating behavior | sigma-1 binding (in words) [2]: lost its binding potency at sigma-1
CC(N)Cc1ccccc1 (centres unmarked) [amphetamine] | did not cause strobe-induced | 
COC(=O)[C@H]1[C@@H](OC(=O)c2ccccc2)C[C@@H]2CC[C@H]1N2C [cocaine] | did not cause strobe-induced | 
